Measured values from ChEMBL document CHEMBL1141109, “Synthesis of an estrogen receptor beta-selective radioligand: 5-[18F]fluoro-(2R,3S)-2,3-bis(4-hydroxyphenyl)pentanenitrile and comparison of in vivo distribution with 16alpha-[18F]fluoro-17beta-estradiol” (J Med Chem, 2005).
Values belong to the molecule of their own block, whether it stands above or below them.

Legend:
[1] = Biodistribution of [18F]FEDPN in beta estrogen receptor knock out mouse liver after 30 min; (n=3); assay type: ADME, organism-based; conditions: in vivo, 0.5 h
Method in brief: (§1)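 αERKO and βERKO mice, staged by daily vaginal smears and kept on estrogen-free chow, were studied in a nonestrous stage. Each mouse received 11 μCi of tracer in 130 μL of 10% ethanol/saline. Mice were killed at 30 min, 1 h or 2 h (n = 3 each). Organs were removed, blotted, weighed and gamma-counted against an injectate standard. Uptake is given as %ID/g ± SD.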

[2] = Biodistribution of [18F]FEDPN in alpha estrogen receptor knock out mouse heart after 30 min; (n=3); assay type: ADME, organism-based; conditions: in vivo, 0.5 h
Method in brief: (§2)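 ERKO female mice (αERKO or βERKO), rested 48 h after shipping, placed on estrogen-free chow, and staged by daily vaginal smears. Injected in a nonestrous stage with 11 µCi [18F]FEDPN in 130 µL of 10% ethanol/saline. Killed at 30 min, 1 h or 2 h. Organs counted and reported as %ID/g ± SD, three animals per point.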

[3] = Biodistribution of [18F]FEDPN in alpha estrogen receptor knock out mouse muscle after 30 min; (n=3); assay type: ADME, organism-based, Muscle tissue; conditions: in vivo, 0.5 h; method in brief: as §1
[4] = Biodistribution of [18F]FEDPN in alpha estrogen receptor knock out mouse thymus after 30 min; (n=3); assay type: ADME, organism-based; conditions: in vivo, 0.5 h; method in brief: as §1
[5] = Biodistribution of [18F]FEDPN in alpha estrogen receptor knock out mouse uterus after 30 min; (n=3); assay type: ADME, organism-based; conditions: in vivo, 0.5 h; method in brief: as §1
[6] = Biodistribution of [18F]FEDPN in rat lung after 30 min when given in tail vein; (n=5); assay type: ADME, organism-based; conditions: in vivo, iv, 0.5 h
Method in brief: (§3)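 Immature female Sprague–Dawley rats (<25 days old) under isoflurane/O2 got 20 µCi tracer in 150 µL 20% ethanol/saline by tail vein. […] Rats were killed at 30 min, 1 h or 2 h. Organs were blotted, weighed and gamma-counted against an injectate standard. Data are %ID/g ± SD, five rats per point.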

[7] = Biodistribution of [18F]FEDPN in alpha estrogen receptor knock out mouse fat after 2 h; (n=3); assay type: ADME, organism-based, Adipose tissue; conditions: in vivo; method in brief: as §2
[8] = Biodistribution of [18F]FEDPN in beta estrogen receptor knock out mouse blood after 2 h; (n=3); assay type: ADME, organism-based; conditions: in vivo; method in brief: as §1
[9] = Biodistribution of [18F]FEDPN in rat blood after 2 h when given in tail vein; (n=5); assay type: ADME, organism-based; conditions: in vivo, iv; method in brief: as §3
[10] = Biodistribution of [18F]-FEDPN in rat heart after 1 hr when given in tail vein; (n=5); assay type: ADME, organism-based; conditions: in vivo, iv
Method in brief: (§4)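 Immature female Sprague–Dawley rats (<25 days old) anesthetized with isoflurane/O2. Given 20 µCi tracer by tail vein in 150 µL of 20% ethanol/saline. […] Killed at 30 min, 1 h or 2 h. Blood and organs blotted, weighed and gamma-counted against a standard dilution of the injectate. Reported as %ID/g ± SD, n=5.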

[11] = Biodistribution of [18F]-FEDPN in rat heart after 2 hr when given in tail vein; (n=5); assay type: ADME, organism-based; conditions: in vivo, iv; method in brief: as §4
[12] = Biodistribution of [18F]FEDPN in rat liver after 1 h when given in tail vein; (n=5); assay type: ADME, organism-based; conditions: in vivo, iv; method in brief: as §3
[13] = Biodistribution of [18F]-FEDPN in rat kidney after 2 hr when given in tail vein; (n=5); assay type: ADME, organism-based; conditions: in vivo, iv; method in brief: as §4
[14] = Biodistribution of [18F]FEDPN in rat muscle after 30 min when given in tail vein; (n=5); assay type: ADME, organism-based, Muscle tissue; conditions: in vivo, iv, 0.5 h; method in brief: as §3
[15] = Biodistribution of [18F]FEDPN in rat spleen after 30 min when given in tail vein; (n=5); assay type: ADME, organism-based; conditions: in vivo, iv, 0.5 h; method in brief: as §3
[16] = Biodistribution of [18F]-FEDPN in rat kidney after 1 hr block when given in tail vein; (n=5); assay type: ADME, organism-based; conditions: in vivo, iv; method in brief: as §4
[17] = Biodistribution of [18F]FEDPN in rat ovaries after 1 h block when given in tail vein; (n=5); assay type: ADME, organism-based, Female gonad; conditions: in vivo, iv; method in brief: as §3
[18] = Biodistribution of [18F]FEDPN in beta estrogen receptor knock out mouse liver after 1 h; (n=3); assay type: ADME, organism-based; conditions: in vivo; method in brief: as §1
[19] = Biodistribution of [18F]FEDPN in alpha estrogen receptor knock out mouse liver after 2 h; (n=3); assay type: ADME, organism-based; conditions: in vivo; method in brief: as §2
[20] = Biodistribution of [18F]FEDPN in beta estrogen receptor knock out mouse kidney after 1 h; (n=3); assay type: ADME, organism-based; conditions: in vivo; method in brief: as §1
[21] = Biodistribution of [18F]FEDPN in beta estrogen receptor knock out mouse muscle after 1 h; (n=3); assay type: ADME, organism-based, Muscle tissue; conditions: in vivo; method in brief: as §1
[22] = Biodistribution of [18F]FEDPN in alpha estrogen receptor knock out mouse lung after 30 min; (n=3); assay type: ADME, organism-based; conditions: in vivo, 0.5 h; method in brief: as §1
[23] = Biodistribution of [18F]FEDPN in alpha estrogen receptor knock out mouse muscle after 2 h; (n=3); assay type: ADME, organism-based, Muscle tissue; conditions: in vivo; method in brief: as §1
[24] = Biodistribution of [18F]FEDPN in alpha estrogen receptor knock out mouse thymus after 2 h; (n=3); assay type: ADME, organism-based; conditions: in vivo; method in brief: as §1
[25] = biological target: Estrogen receptor (Mus musculus) (UniProt O08537+P19785); assay: Ratio of [18F]FEDPN uptake in uterus of ERbeta KO-mouse (diestrus) and ERalpha KO-mouse (nonestrus) after 2 hr
Sequence of Estrogen receptor (Mus musculus) (O08537 whole entry, looked up): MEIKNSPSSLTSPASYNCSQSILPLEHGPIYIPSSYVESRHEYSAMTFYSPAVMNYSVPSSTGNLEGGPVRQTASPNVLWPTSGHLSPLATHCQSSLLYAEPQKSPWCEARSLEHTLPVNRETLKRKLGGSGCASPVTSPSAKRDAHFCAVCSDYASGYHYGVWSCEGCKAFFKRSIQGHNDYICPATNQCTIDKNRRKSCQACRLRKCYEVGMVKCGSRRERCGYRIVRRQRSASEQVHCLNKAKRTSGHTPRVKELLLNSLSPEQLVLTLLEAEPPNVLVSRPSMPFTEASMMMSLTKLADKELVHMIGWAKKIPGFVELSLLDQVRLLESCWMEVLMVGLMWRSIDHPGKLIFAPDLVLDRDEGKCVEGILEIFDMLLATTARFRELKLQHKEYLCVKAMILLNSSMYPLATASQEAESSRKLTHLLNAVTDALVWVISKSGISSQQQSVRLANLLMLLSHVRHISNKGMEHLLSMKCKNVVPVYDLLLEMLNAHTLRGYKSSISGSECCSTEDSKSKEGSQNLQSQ
Sequence of Estrogen receptor (Mus musculus) (P19785 whole entry, looked up): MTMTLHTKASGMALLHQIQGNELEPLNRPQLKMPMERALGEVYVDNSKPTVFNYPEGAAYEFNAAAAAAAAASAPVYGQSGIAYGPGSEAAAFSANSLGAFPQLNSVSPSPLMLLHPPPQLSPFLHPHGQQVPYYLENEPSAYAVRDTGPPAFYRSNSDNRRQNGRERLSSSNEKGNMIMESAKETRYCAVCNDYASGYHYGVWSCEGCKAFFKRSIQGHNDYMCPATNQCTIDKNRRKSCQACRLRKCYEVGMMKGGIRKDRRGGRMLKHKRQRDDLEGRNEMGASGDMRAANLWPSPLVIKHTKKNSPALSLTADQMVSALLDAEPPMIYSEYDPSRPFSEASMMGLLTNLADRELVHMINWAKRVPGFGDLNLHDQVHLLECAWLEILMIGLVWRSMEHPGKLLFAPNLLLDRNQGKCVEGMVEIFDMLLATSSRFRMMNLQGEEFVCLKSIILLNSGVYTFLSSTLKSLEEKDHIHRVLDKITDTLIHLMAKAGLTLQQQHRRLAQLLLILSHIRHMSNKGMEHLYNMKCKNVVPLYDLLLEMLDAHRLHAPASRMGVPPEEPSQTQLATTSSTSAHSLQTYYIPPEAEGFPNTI

[26] = Biodistribution of [18F]FES in beta estrogen receptor knock out mouse uterus after 30 min(n=2); mice in nonestrus stage; assay type: ADME, organism-based; conditions: in vivo, 0.5 h
[27] = Biodistribution of [18F]FES in beta estrogen receptor knock out mouse blood after 1 h; (n=3); assay type: ADME, organism-based; conditions: in vivo
[28] = Biodistribution of [18F]FES in beta estrogen receptor knock out mouse liver after 1 h; (n=3); assay type: ADME, organism-based; conditions: in vivo
[29] = Biodistribution of [18F]FES in alpha estrogen receptor knock out mouse blood after 1 h; (n=3); assay type: ADME, organism-based; conditions: in vivo
Method in brief: (§5)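 Female αERKO mice were rested 48 h after shipping and fed estrogen-free chow. They were staged by daily vaginal smears and studied in diestrus. Each received 13 µCi [18F]FES in 100 µL 10% ethanol/saline and was sacrificed at 30 min, 1 h or 2 h (n = 3 per time). Tissue uptake is given as %ID/g ± SD.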

[30] = Biodistribution of [18F]FES in beta estrogen receptor knock out mouse kidney after 2 h; (n=3); assay type: ADME, organism-based; conditions: in vivo
[31] = Biodistribution of [18F]FES in beta estrogen receptor knock out mouse muscle after 1 h; (n=3); assay type: ADME, organism-based, Muscle tissue; conditions: in vivo
[32] = Biodistribution of [18F]FES in beta estrogen receptor knock out mouse spleen after 2 h; (n=3); assay type: ADME, organism-based; conditions: in vivo
[33] = Biodistribution of [18F]FES in beta estrogen receptor knock out mouse blood after 2 h; (n=3); assay type: ADME, organism-based; conditions: in vivo
[34] = Biodistribution of [18F]FES in alpha estrogen receptor knock out mouse kidney after 1 h; (n=3); assay type: ADME, organism-based; conditions: in vivo; method in brief: as §5
[35] = Biodistribution of [18F]FES in alpha estrogen receptor knock out mouse thymus after 1 h; (n=3); assay type: ADME, organism-based; conditions: in vivo
[36] = Biodistribution of [18F]FES in alpha estrogen receptor knock out mouse brain after 30 min; (n=3); assay type: ADME, organism-based; conditions: in vivo, 0.5 h
Method in brief: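 Female αERKO mice rested 48 h after shipping and fed estrogen-free chow. Estrous stage was checked by daily vaginal smears, and mice were used in diestrus. Each received 13 µCi [18F]FES in 100 µL 10% ethanol/saline. Animals were sacrificed at 30 min, 1 h or 2 h (n = 3 each). Tissue uptake is reported as %ID/g ± SD.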

[37] = Biodistribution of [18F]FES in alpha estrogen receptor knock out mouse liver after 30 min; (n=3); assay type: ADME, organism-based; conditions: in vivo, 0.5 h; method in brief: as §5

Biodistribution [1]: 4.55 %ID/g
Biodistribution [2]: 1.57 %ID/g
Biodistribution [3]: 1.21 %ID/g
Biodistribution [4]: 1.27 %ID/g
Biodistribution [5]: 1.11 %ID/g
Biodistribution [6]: 0.71 %ID/g
Biodistribution [7]: 0.09 %ID/g
Biodistribution [8]: 0.18 %ID/g
Biodistribution [9]: 0.24 %ID/g
Biodistribution [10]: 0.29 %ID/g
Biodistribution [11]: 0.11 %ID/g
Biodistribution [12]: 1.51 %ID/g
Biodistribution [13]: 0.97 %ID/g
Biodistribution [14]: 0.57 %ID/g
Biodistribution [15]: 0.31 %ID/g
Biodistribution [16]: 1.01 %ID/g
Biodistribution [17]: 0.26 %ID/g
Biodistribution [18]: 3.79 %ID/g
Biodistribution [19]: 1.93 %ID/g
Biodistribution [20]: 2.42 %ID/g
Biodistribution [21]: 0.75 %ID/g
Biodistribution [22]: 4.32 %ID/g
Biodistribution [23]: 0.36 %ID/g
Biodistribution [24]: 0.28 %ID/g
Ratio [25]: 1.29
Structure (SMILES): N#C[C@H](c1ccc(O)cc1)[C@@H](CCF)c1ccc(O)cc1

Biodistribution [26]: 18.86 %ID/g
Biodistribution [27]: 0.3 %ID/g
Biodistribution [28]: 5.85 %ID/g
Biodistribution [29]: 0.21 %ID/g
Biodistribution [30]: 1.05 %ID/g
Biodistribution [31]: 1.29 %ID/g
Biodistribution [32]: 0.37 %ID/g
Biodistribution [33]: 0.16 %ID/g
Biodistribution [34]: 1.07 %ID/g
Biodistribution [35]: 0.21 %ID/g
Biodistribution [36]: 0.41 %ID/g
Biodistribution [37]: 7.47 %ID/g
Structure (SMILES): C[C@]12CC[C@@H]3c4ccc(O)cc4CC[C@H]3[C@@H]1C[C@@H](F)[C@@H]2O [FLUOROESTRADIOL]
